The values that follow come from ChEMBL document CHEMBL4184105, “Synthesis and biological evaluation of novel mono- and bivalent ASGP-R-targeted drug-conjugates” (Bioorg Med Chem Lett, 2018).

The structures appear in SMILES notation. Active and inactive are the calls of the source. The calls are words filed in the database; no cut-off is given here.

The nature of data set [1]: Stability of compound at pH 5 after 24 hrs by HPLC-MS analysis. It counts as physicochemical. Particulars: buffer, pH 5, 24 h.
The nature of data set [2]: Stability of compound at pH 7.4 after 24 hrs by HPLC-MS analysis. The data set is classed as physicochemical. Conditions: buffer, pH 7.4, 24 h.
Data set [3] is described as follows: Binding affinity to rabbit asialoglycoprotein receptor by SPR assay. Further details: species or system Oryctolagus cuniculus. A general note: Surface plasmon resonance follows binding to a sensor surface in real time, without labels.
The test system of data set [4] is HepG2. As to the kind of experiment: Cytotoxicity against human HepG2 cells by MTS assay. The data set is classed as functional. A general note: Tetrazolium dyes change colour on reduction, which living cells bring about.
For data set [5], the system named is HepG2. As to the kind of experiment: Induction of morphological changes in human HepG2 cells assessed as mitosis with more than 2 poles at 1 umol after 24 hrs by DAPI staining-based immunofluorescence assay. The data set is classed as functional, cell-based. In short, it runs like this:
(§1)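 HepG2 cells were fixed, permeabilized and immunostained with an anti-α-tubulin antibody, with nuclei counterstained by DAPI. Nuclear and cytoskeletal (microtubule, mitotic spindle) morphology was then examined by immunofluorescence microscopy alongside untreated cells.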

Data set [6] has as its system HepG2. The data set can be described thus: Induction of morphological changes in human HepG2 cells assessed as abnormal nuclei at 1 umol after 24 hrs by DAPI staining-based immunofluorescence assay. It counts as functional, cell-based. In short, it runs like this: as §1
Data set [7] has as its system HepG2. As to the kind of experiment: Induction of morphological changes in human HepG2 cells assessed as altered microtubule structure at 1 umol after 24 hrs by DAPI staining-based immunofluorescence assay. It counts as functional, cell-based. The procedure, abridged: as §1

As to `C=CCO[C@@H]1O[C@H](Cn2cc(CCCC(=O)O[C@H]3C[C@H]4OC[C@@]4(OC(C)=O)[C@H]4[C@H](OC(=O)c5ccccc5)[C@]5(O)C[C@H](OC(=O)[C@H](OC(=O)CCCc6cn(C[C@H]7O[C@@H](OCC=C)[C@H](NC(C)=O)[C@@H](O)[C@H]7O)nn6)[C@@H](NC(=O)c6ccccc6)c6ccccc6)C(C)=C([C@@H](OC(C)=O)C(=O)[C@]34C)C5(C)C)nn2)[C@H](O)[C@H](O)[C@H]1NC(C)=O`, the Stability entry in data set [1] and in data set [2] was “Stable” in each case. Also, the affinity in data set [3], expressed as Kd, was 0.327 nM.

In turn, `CC(=O)N[C@H]1[C@H](OCCCCCCNC(=O)CCOCC(COCCC(=O)NCCCCCCO[C@@H]2O[C@H](CO)[C@H](O)[C@H](O)[C@H]2NC(C)=O)(COCCC(=O)NCCCCCCO[C@@H]2O[C@H](CO)[C@H](O)[C@H](O)[C@H]2NC(C)=O)NC(=O)CCCCCCCCCCN=[N+]=[N-])O[C@H](CO)[C@H](O)[C@@H]1O` came in with a Kd in data set [3] of 2.16 nM.

Take `CC(=O)N[C@@H]1[C@@H](O)[C@@H](O)[C@@H](CO)O[C@H]1n1cc(CCCC(=O)O[C@@H](C(=O)O[C@H]2C[C@@]3(O)[C@@H](OC(=O)c4ccccc4)[C@@H]4[C@]5(OC(C)=O)CO[C@@H]5C[C@H](O)[C@@]4(C)C(=O)[C@H](OC(C)=O)C(=C2C)C3(C)C)[C@@H](NC(=O)c2ccccc2)c2ccccc2)nn1`: half-maximal cytotoxicity in data set [4] (CC50) was put at 92 nM. Moreover, the Stability result in data set [1] and in data set [2] was “Stable” each time. In data set [3], this compound showed a Kd of 2.21 nM.

With `CC(=O)N[C@H]1[C@H](OCCn2cc(CCCC(=O)O[C@H]3C[C@H]4OC[C@@]4(OC(C)=O)[C@H]4[C@H](OC(=O)c5ccccc5)[C@]5(O)C[C@H](OC(=O)[C@H](OC(=O)CCCc6cn(CCO[C@@H]7O[C@H](CO)[C@H](O)[C@H](O)[C@H]7NC(C)=O)nn6)[C@@H](NC(=O)c6ccccc6)c6ccccc6)C(C)=C([C@@H](OC(C)=O)C(=O)[C@]34C)C5(C)C)nn2)O[C@H](CO)[C@H](O)[C@@H]1O`, the Stability result in data set [1] and in data set [2] was “Stable” in each case. Further, the outcome in data set [5], in data set [6] and in data set [7] was Active.

In turn, `CC(=O)N[C@H]1[C@H](OCCCCCCNC(=O)CCOCC(COCCC(=O)NCCCCCCO[C@@H]2O[C@H](CO)[C@H](O)[C@H](O)[C@H]2NC(C)=O)(COCCC(=O)NCCCCCCO[C@@H]2O[C@H](CO)[C@H](O)[C@H](O)[C@H]2NC(C)=O)NC(=O)CCCCCCCCCCn2cc(CCCC(=O)O[C@@H](C(=O)O[C@H]3C[C@@]4(O)[C@@H](OC(=O)c5ccccc5)[C@@H]5[C@]6(OC(C)=O)CO[C@@H]6C[C@H](O)[C@@]5(C)C(=O)[C@H](OC(C)=O)C(=C3C)C4(C)C)[C@@H](NC(=O)c3ccccc3)c3ccccc3)nn2)O[C@H](CO)[C@H](O)[C@@H]1O` gave a CC50 in data set [4] of 110 nM. Further, the Stability entry in data set [1] and in data set [2] was “Stable” each time. In data set [3], this compound showed a Kd of 1.36 nM.

Compound `CC(=O)N[C@@H]1[C@@H](O)[C@@H](O)[C@@H](CO)O[C@H]1n1cc(CCCC(=O)O[C@H]2C[C@H]3OC[C@@]3(OC(C)=O)[C@H]3[C@H](OC(=O)c4ccccc4)[C@]4(O)C[C@H](OC(=O)[C@H](OC(=O)CCCc5cn([C@@H]6O[C@H](CO)[C@H](O)[C@H](O)[C@H]6NC(C)=O)nn5)[C@@H](NC(=O)c5ccccc5)c5ccccc5)C(C)=C([C@@H](OC(C)=O)C(=O)[C@]23C)C4(C)C)nn1` had a CC50 in data set [4] of 22900 nM. The Stability result in data set [1] and in data set [2] was “Stable” throughout. This compound returned a Kd in data set [3] of 1.39 nM. Besides, the result in data set [5], in data set [6] and in data set [7] was Active.

As to `C=CCO[C@@H]1O[C@H](Cn2cc(CCCC(=O)O[C@@H](C(=O)O[C@H]3C[C@@]4(O)[C@@H](OC(=O)c5ccccc5)[C@@H]5[C@]6(OC(C)=O)CO[C@@H]6C[C@H](O)[C@@]5(C)C(=O)[C@H](OC(C)=O)C(=C3C)C4(C)C)[C@@H](NC(=O)c3ccccc3)c3ccccc3)nn2)[C@H](O)[C@H](O)[C@H]1NC(C)=O`, in data set [4], half-maximal cytotoxicity (CC50) was put at 3250 nM. Besides, the Stability entry in data set [1] and in data set [2] was “Stable” throughout. In data set [3], binding was put at a Kd of 0.161 nM. In addition, the result in data set [5], in data set [6] and in data set [7] was Active.

In the case of `CC(=O)N[C@H]1[C@H](OCCn2cc(CCCC(=O)O[C@@H](C(=O)O[C@H]3C[C@@]4(O)[C@@H](OC(=O)c5ccccc5)[C@@H]5[C@]6(OC(C)=O)CO[C@@H]6C[C@H](O)[C@@]5(C)C(=O)[C@H](OC(C)=O)C(=C3C)C4(C)C)[C@@H](NC(=O)c3ccccc3)c3ccccc3)nn2)O[C@H](CO)[C@H](O)[C@@H]1O`, in data set [4], the midpoint of cytotoxicity, the CC50, lay at 820 nM. Moreover, the Stability entry in data set [1] and in data set [2] was “Stable” throughout. The Kd in data set [3] amounted to 249 nM. Moreover, the outcome in data set [5], in data set [6] and in data set [7] was Active.

In data set [4], `CC(=O)O[C@H]1C(=O)[C@@]2(C)[C@H]([C@H](OC(=O)c3ccccc3)[C@]3(O)C[C@H](OC(=O)[C@H](O)[C@@H](NC(=O)c4ccccc4)c4ccccc4)C(C)=C1C3(C)C)[C@]1(OC(C)=O)CO[C@@H]1C[C@@H]2O` [PACLITAXEL] had a CC50 of 120 to 210 nM. Besides, the Stability result in data set [1] and in data set [2] was “Stable” throughout. Besides, the outcome in data set [5], in data set [6] and in data set [7] was Active.

Broadly, the Kd is the constant that tells how readily two partners part at equilibrium. A lower Kd goes with a tighter complex. In general, CC50 refers to the concentration giving 50% cytotoxicity.
